Results gathered from unrelated publications.
Each line is one published result; the experiments were not run side by side. Values after ≈ are worked out from the molar mass of the structure shown.

CC1(C)C[C@H]2[C@H]1CC[C@]1(C)CCC[C@@]2(NS(=O)(=O)c2ccc(OC(F)(F)F)cc2)C1  inhibition (HT-29; cell growth or viability, CCK-8; 10 µM): < 50%
COc1c(N2C[C@@H]3CCCN[C@@H]3C2)c(F)cc2c(=O)c(C(=O)O)cn(C3CC3)c12  MIC (Streptococcus pneumoniae; microbial growth, agar dilution; ATCC49619): 0.125 µg/mL (≈ 0.311 µM)
COc1ccc(-c2cn([C@@]34CCC[C@@](C)(CC[C@@H]5[C@@H]3CC5(C)C)C4)nn2)cc1  inhibition (HT-29; cell growth or viability, CCK-8; 50 µM): 44.8%
CC[C@H]1OC(=O)[C@H](C)[C@@H](O[C@H]2C[C@@](C)(OC)[C@@H](O)[C@H](C)O2)[C@H](C)[C@@H](O[C@@H]2O[C@H](C)C[C@H](N(C)C)[C@H]2O)[C@](C)(O)C[C@@H](C)/C(=N\OCOCCOC)[C@H](C)[C@@H](O)[C@]1(C)O  MIC90 (Streptococcus pneumoniae; microbial growth; PRSP; clinical isolate): 16 µg/mL (≈ 19.1 µM)
CC1(C)C[C@H]2[C@H]1CC[C@]1(C)CCC[C@@]2(NS(C)(=O)=O)C1  inhibition (HT-29; cell growth or viability, CCK-8; 10 µM): < 50%
CC(=O)NC[C@H]1CN(c2ccc(N3CCOCC3)c(F)c2)C(=O)O1  MIC (Streptococcus pneumoniae; microbial growth, agar dilution; ATCC49619): 0.5 µg/mL (≈ 1.48 µM)
O=c1c2cc(Cl)ccc2nc(-c2ccccc2)n1N=Cc1cccc(O)c1  IC50 (LLC-PK1; cell growth or viability, MTT; 72 h): 321 µM
CC1(C)C[C@H]2[C@H]1CC[C@]1(C)CCC[C@@]2(NS(=O)(=O)c2cc(Cl)cc(Cl)c2O)C1  inhibition (HT-29; cell growth or viability, CCK-8; 10 µM): < 50%
CC(C)(O/N=C(\C(=O)N[C@@H]1C(=O)N2C(C(=O)[O-])=C(C[n+]3ccccc3)CS[C@H]12)c1csc(N)n1)C(=O)O  MIC (Klebsiella pneumoniae; microbial growth, broth dilution; ATCC43816): < 0.5 µg/mL
Cc1nc(Nc2ncc(C(=O)Nc3c(C)cccc3Cl)s2)cc(N2CC[C@H](O)C2)n1  inhibition (CA46; cell growth or viability, ATP luminescence; 10 µM, 72 h): 56%
CCS(=O)(=O)Oc1cc(C=NNC(=O)CSc2nc3ccc(Cl)cc3c(=O)n2-c2ccccc2)ccc1OC  inhibition zone (Klebsiella pneumoniae; microbial growth, well diffusion; 20 µg/mL): 2 mm
CC1(C)C[C@H]2[C@H]1CC[C@]1(C)CCC[C@@]2(n2cc(C(=O)N3CCNCC3)nn2)C1  inhibition (HT-29; cell growth or viability, CCK-8; 10 µM): 91.6%
CCCS(=O)(=O)Oc1ccc(C=NNC(=O)CSc2nc3c(C)cccc3c(=O)n2-c2ccccc2)cc1OC  inhibition zone (Klebsiella pneumoniae; microbial growth, well diffusion; 20 µg/mL): 2 mm
COc1ccc(C=Nn2c(-c3ccccc3)nc3ccc(Cl)cc3c2=O)cc1O  IC50 (LLC-PK1; cell growth or viability, MTT; 72 h): 279 µM
CCS(=O)(=O)Oc1cc(C=NNC(=O)CSc2nc3c(C)cccc3c(=O)n2-c2ccccc2)ccc1OC  inhibition zone (Klebsiella pneumoniae; microbial growth, well diffusion; 20 µg/mL): 3 mm
CC1(C)C[C@H]2[C@H]1CC[C@]1(C)CCC[C@@]2(n2cc(C(=O)NC3CCNCC3)nn2)C1  inhibition (HT-29; cell growth or viability, CCK-8; 50 µM): 74.4%
Cc1cccc2c(=O)n(-c3ccccc3)c(SCC(=O)NN=Cc3ccc(OS(C)(=O)=O)cc3)nc12  inhibition zone (Klebsiella pneumoniae; microbial growth, well diffusion; 20 µg/mL): 3 mm
CC1(C)C[C@H]2[C@H]1CC[C@]1(C)CCC[C@@]2(NS(=O)(=O)C(C)(C)C)C1  inhibition (HT-29; cell growth or viability, CCK-8; 10 µM): < 50%
CCS(=O)(=O)Oc1ccc(C=NNC(=O)CSc2nc3c(C)cccc3c(=O)n2-c2ccccc2)cc1  inhibition zone (Klebsiella pneumoniae; microbial growth, well diffusion; 20 µg/mL): 2 mm
C=C[C@]1(C)C[C@@H](OC(=O)CS[C@@H]2C[C@H]3CC[C@@H](C2)N3C)[C@]2(C)[C@H](C)CC[C@]3(CCC(=O)[C@H]32)[C@@H](C)[C@@H]1O  MIC90 (Streptococcus pneumoniae; microbial growth; PRSP; clinical isolate): 0.0312 µg/mL (≈ 0.0604 µM)
O=c1oc2ccccc2c(Nc2ccccc2)c1I  MIC90 (Klebsiella pneumoniae; microbial growth, broth dilution): 9 µg/mL (≈ 24.8 µM)
CN[C@H](CC(C)C)C(=O)N[C@H]1C(=O)N[C@@H](CC(N)=O)C(=O)N[C@H]2C(=O)N[C@H]3C(=O)N[C@H](C(=O)N[C@H](C(=O)O)c4cc(O)cc(O)c4-c4cc3ccc4O)[C@H](O)c3ccc(c(Cl)c3)Oc3cc2cc(c3O[C@@H]2O[C@H](CO)[C@@H](O)[C@H](O)[C@H]2O[C@H]2C[C@](C)(N)[C@H](O)[C@H](C)O2)Oc2ccc(cc2Cl)[C@H]1O  MIC (Streptococcus pneumoniae; microbial growth, agar dilution; ATCC49619): 0.5 µg/mL (≈ 0.345 µM)
CCCS(=O)(=O)Oc1ccc(C=NNC(=O)CSc2nc3c(C)cccc3c(=O)n2-c2ccccc2)cc1  inhibition zone (Klebsiella pneumoniae; microbial growth, well diffusion; 20 µg/mL): 3 mm
O=c1c2cc(Cl)ccc2nc(-c2ccccc2)n1N=Cc1ccc(Cl)c(Cl)c1  IC50 (LLC-PK1; cell growth or viability, MTT; 72 h): 337 µM
CCS(=O)(=O)Oc1ccc(C=NNC(=O)CSc2nc3ccc(Cl)cc3c(=O)n2-c2ccccc2)cc1  inhibition zone (Klebsiella pneumoniae; microbial growth, well diffusion; 20 µg/mL): 2 mm
CC1(C)S[C@@H]2[C@H](NC(=O)[C@H](N)c3ccccc3)C(=O)N2[C@H]1C(=O)O  MIC (Streptococcus pneumoniae; microbial growth, agar dilution; ATCC49619): 0.5 µg/mL (≈ 1.43 µM)
CCCS(=O)(=O)Oc1cc(C=NNC(=O)CSc2nc3c(C)cccc3c(=O)n2-c2ccccc2)ccc1OC  inhibition zone (Klebsiella pneumoniae; microbial growth, well diffusion; 20 µg/mL): 2 mm
CC1(C)C[C@H]2[C@H]1CC[C@]1(C)CCC[C@@]2(n2cc(CN3CCOCC3)nn2)C1  inhibition (HT-29; cell growth or viability, CCK-8; 50 µM): 45%
